Measurements published in article PMC9810080 (Biochemistry, 2022).
Residues, ends and D or L forms follow the SMILES beside them.

Assays:
[1] = target: Ca^2+-bound CaM (full-length calmodulin) (Homo sapiens, UniProt P0DP23); assay: ITC, peptide binding to full-length Ca2+-bound CaM; conditions: for K2: association constant, site 2; for K2 / ΔH1 / ΔH2: ITC two-site model, 27 °C, pH 7.0, 1 mM CaCl2; for ΔH1: higher-affinity exothermic site; for ΔH2: lower-affinity endothermic site
In short: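 Calorimetry at 27 °C used CNGB1 CaM-binding-domain peptides (DMSO-d6 stocks, quantified by UV–vis) and recombinant Ca2+-bound CaM, both exchanged into 20 mM Tris pH 7.0, 100 mM KCl, 1 mM CaCl2. Peptide at 50 μM in the cell was titrated with 0.5 mM CaM over 34 injections, and the isotherm was fitted to a two-site model. The apoCaM comparison used 20 mM Tris pH 8.0, 100 mM KCl, 2 mM EGTA with a one-site fit.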

Ca^2+-free CaM (apoCaM) = Ca^2+-free CaM (apoCaM) (Homo sapiens, UniProt P0DP23); assay: ITC, peptide binding to Ca2+-free CaM; conditions: ITC one-site model; 27 °C; 20 mM Tris pH 8.0, 100 mM KCl, 2 mM EGTA
In short: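 Recombinant calmodulin (Ca²⁺-free) titrated into a synthetic CNGB1 CaM-binding-domain peptide (residues 1120–1147; dissolved in DMSO-d₆, quantified by UV–vis). Both were exchanged into 20 mM Tris pH 8.0, 100 mM KCl, 2 mM EGTA. Peptide was 50 μM in the cell and CaM was 0.5 mM in the syringe, over 34 injections at 27 °C. The isotherm was fit to a one-site model for ΔH.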

[2] = target: Ca^2+-bound CaM C-lobe (residues 80–149) (Homo sapiens, UniProt P0DP23); assay: ITC, peptide binding to isolated CaM C-lobe; conditions: for ΔH1: ITC one-site model, isolated CaM C-lobe, 27 °C, pH 7.0, 1 mM CaCl2; for fold decrease in binding affinity to CaM C-lobe caused by mutation: versus CaM2^WT, ITC
In short: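 Wild-type and point-mutant CNGB1 peptides (DMSO-d6 stocks, UV–vis quantified) and the recombinant Ca2+-bound CaM C-lobe fragment were exchanged into 20 mM Tris pH 7.0, 100 mM KCl, 1 mM CaCl2. At 27 °C, 50 μM peptide in the cell was titrated with 0.5 mM C-lobe over 34 injections. Isotherms were fitted to a one-site model.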

[3] = target: Ca^2+-bound CaM N-lobe (residues 1–80) (Homo sapiens, UniProt P0DP23); assay: ITC, peptide binding to isolated CaM N-lobe; conditions: for ΔH1: ITC, isolated CaM N-lobe, 27 °C, pH 7.0, 1 mM CaCl2
In short: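 The isolated recombinant Ca2+-bound CaM N-lobe and CNGB1 peptides (DMSO-d6 stocks, UV–vis quantified) were buffer-exchanged into 20 mM Tris pH 7.0, 100 mM KCl, 1 mM CaCl2. At 27 °C, 50 μM peptide in the cell was titrated with 0.5 mM N-lobe over 34 injections. The CaM1 isotherm was fitted to a one-site model and the CaM2 isotherm to a two-site model.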

SMILES	K2 [1]	ΔH1 [1] [kcal/mol]	ΔH2 [1]	ΔH1 [2]	fold decrease in binding affinity to CaM C-lobe caused by mutation [2]	ΔH1 [3]	further results
CC(C)C[C@H](NC(=O)[C@H](C)NC(=O)[C@H](C)NC(=O)[C@H](CC(C)C)NC(=O)[C@H](CCC(=O)O)NC(=O)[C@H](CCCCN)NC(=O)[C@H](CC(C)C)NC(=O)[C@H](CCCNC(=N)N)NC(=O)[C@H](C)NC(=O)[C@H](CCCNC(=N)N)NC(=O)[C@H](CC(C)C)NC(=O)[C@H](Cc1c[nH]cn1)NC(=O)[C@H](C)NC(=O)[C@H](CC(C)C)NC(=O)[C@H](CCCCN)NC(=O)CNC(=O)CNC(=O)[C@H](CCCCN)NC(=O)[C@H](C)NC(=O)CNC(=O)[C@H](CCCCN)NC(=O)CNC(=O)CN)C(=O)N[C@@H](CCC(=O)O)C(=O)N[C@@H](C)C(=O)N[C@@H](C)C(=O)N[C@@H](C)C(=O)N[C@@H](CCCCN)C(=O)O [CaM2] (H-GGKGAKGGKLAHLRARLKELAALEAAAK-OH; N-terminus and C-terminus assumed)	2.9 ± 0.5 × 10^6 M^−1	-4.5 ± 1.6	+16 ± 2 kcal/mol	-2.0 ± 0.1 kcal/mol			binding stoichiometry at saturation (peptide:CaM) ([1]; biphasic ITC isotherm): two CaM2 molecules are bound to one molecule of CaM; ΔH (Ca^2+-free CaM (apoCaM)): +2.1 ± 0.4 kcal/mol
CC(C)C[C@H](NC(=O)[C@H](C)NC(=O)[C@H](C)NC(=O)[C@H](CC(C)C)NC(=O)[C@H](CCC(=O)O)NC(=O)[C@H](CCCCN)NC(=O)[C@H](CC(C)C)NC(=O)[C@H](CCCNC(=N)N)NC(=O)[C@H](C)NC(=O)[C@H](CCCNC(=N)N)NC(=O)[C@H](CCC(=O)O)NC(=O)[C@H](Cc1c[nH]cn1)NC(=O)[C@H](C)NC(=O)[C@H](CC(C)C)NC(=O)[C@H](CCCCN)NC(=O)CNC(=O)CNC(=O)[C@H](CCCCN)NC(=O)[C@H](C)NC(=O)CNC(=O)[C@H](CCCCN)NC(=O)CNC(=O)CN)C(=O)N[C@@H](CCC(=O)O)C(=O)N[C@@H](C)C(=O)N[C@@H](C)C(=O)N[C@@H](C)C(=O)N[C@@H](CCCCN)C(=O)O [CaM2^L1132E] (H-GGKGAKGGKLAHERARLKELAALEAAAK-OH; N-terminus and C-terminus assumed)				+3.1 ± 0.5 kcal/mol	more than 500 fold		
CC[C@H](C)[C@H](NC(=O)[C@H](CC(C)C)NC(=O)[C@H](CCCCN)NC(=O)[C@H](CCC(=O)O)NC(=O)[C@H](CCCCN)NC(=O)[C@@H](NC(=O)[C@H](CCCCN)NC(=O)[C@H](CCC(=O)O)NC(=O)[C@@H](NC(=O)[C@H](CCCNC(=N)N)NC(=O)[C@H](CCC(=O)O)NC(=O)[C@H](CCCCN)NC(=O)[C@H](Cc1ccccc1)NC(=O)[C@H](CC(C)C)NC(=O)[C@H](CCCCN)NC(=O)[C@@H](NC(=O)[C@H](CC(C)C)NC(=O)[C@H](CCC(=O)O)NC(=O)[C@H](CCC(N)=O)NC(=O)[C@H](CC(C)C)NC(=O)[C@H](CCCNC(=N)N)NC(=O)[C@H](CC(=O)O)NC(=O)[C@@H](N)CC(N)=O)C(C)C)[C@@H](C)O)C(C)C)C(=O)N[C@@H](CC(=O)O)C(=O)N1CCC[C@H]1C(=O)O [CaM1] (H-NDRLQELVKLFKERTEKVKEKLIDP-OH; N-terminus and C-terminus assumed)	4.2 ± 0.5 × 10^3 M^−1	-7.5 ± 0.2	+40 ± 4 kcal/mol			-2.5 ± 0.2 kcal/mol	fold higher affinity for CaM N-lobe compared to CaM C-lobe ([3]; from ITC with isolated lobes): at least fivefold; fold higher affinity for Ca^2+-bound CaM compared to apoCaM ([1]; comparison of NMR spectral changes and ITC): at least 100 fold
CC[C@H](C)[C@H](NC(=O)[C@H](CC(C)C)NC(=O)[C@H](CCCCN)NC(=O)[C@H](CCC(=O)O)NC(=O)[C@H](CCCCN)NC(=O)[C@@H](NC(=O)[C@H](CCCCN)NC(=O)[C@H](CCC(=O)O)NC(=O)[C@@H](NC(=O)[C@H](CCCNC(=N)N)NC(=O)[C@H](CCC(=O)O)NC(=O)[C@H](CCCCN)NC(=O)[C@H](CCC(=O)O)NC(=O)[C@H](CC(C)C)NC(=O)[C@H](CCCCN)NC(=O)[C@@H](NC(=O)[C@H](CC(C)C)NC(=O)[C@H](CCC(=O)O)NC(=O)[C@H](CCC(N)=O)NC(=O)[C@H](CC(C)C)NC(=O)[C@H](CCCNC(=N)N)NC(=O)[C@H](CC(=O)O)NC(=O)[C@@H](N)CC(N)=O)C(C)C)[C@@H](C)O)C(C)C)C(=O)N[C@@H](CC(=O)O)C(=O)N1CCC[C@H]1C(=O)O [CaM1^F575E] (H-NDRLQELVKLEKERTEKVKEKLIDP-OH; N-terminus and C-terminus assumed)						+0.7 ± 0.5 kcal/mol	
CC(C)C[C@H](NC(=O)[C@H](C)NC(=O)[C@H](C)NC(=O)[C@H](CC(C)C)NC(=O)[C@H](CCC(=O)O)NC(=O)[C@H](CCCCN)NC(=O)[C@H](CCC(=O)O)NC(=O)[C@H](CCCNC(=N)N)NC(=O)[C@H](C)NC(=O)[C@H](CCCNC(=N)N)NC(=O)[C@H](CC(C)C)NC(=O)[C@H](Cc1c[nH]cn1)NC(=O)[C@H](C)NC(=O)[C@H](CC(C)C)NC(=O)[C@H](CCCCN)NC(=O)CNC(=O)CNC(=O)[C@H](CCCCN)NC(=O)[C@H](C)NC(=O)CNC(=O)[C@H](CCCCN)NC(=O)CNC(=O)CN)C(=O)N[C@@H](CCC(=O)O)C(=O)N[C@@H](C)C(=O)N[C@@H](C)C(=O)N[C@@H](C)C(=O)N[C@@H](CCCCN)C(=O)O [CaM2^L1136E] (H-GGKGAKGGKLAHLRAREKELAALEAAAK-OH; N-terminus and C-terminus assumed)				+2.6 ± 1.8 kcal/mol	more than 500 fold		
